Measured values: ChEMBL document CHEMBL4024774 (J Med Chem, 2017)
pIC50, pKi: −log10 of the molar value. The source made the active and inactive calls. The rule behind the calls is not given here.

Assays:
[1] = molecular target: Sodium-dependent dopamine transporter (Rattus norvegicus, UniProt P23977); assay: Displacement of [3H]WIN35428 from Sprague-Dawley rat brain DAT after 120 mins by liquid scintillation counting method
Outline: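 Rat striatal membranes (male Sprague-Dawley) in sucrose phosphate buffer pH 7.4. […] Terminated by filtration on GF/B filters presoaked in 0.05% PEI, then scintillation counting.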

[2] = Displacement of [3H]nisoxetine from Sprague-Dawley rat brain NET after 180 mins by liquid scintillation counting method
Outline: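 Frontal cortex membranes from male Sprague-Dawley rats in 50 mM Tris, 120 mM NaCl, 5 mM KCl, pH 7.4. […] Nonspecific binding with 1 μM desipramine. Methanol level held constant across tubes. Filtered on GF/B filters in 0.05% PEI.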

[3] = molecular target: Sodium-dependent serotonin transporter (Rattus norvegicus, UniProt P31652); assay: Displacement of [3H]citalopram from Sprague-Dawley rat brain SERT after 60 mins by liquid scintillation counting method
Sequence of Sodium-dependent serotonin transporter (P31652 whole entry): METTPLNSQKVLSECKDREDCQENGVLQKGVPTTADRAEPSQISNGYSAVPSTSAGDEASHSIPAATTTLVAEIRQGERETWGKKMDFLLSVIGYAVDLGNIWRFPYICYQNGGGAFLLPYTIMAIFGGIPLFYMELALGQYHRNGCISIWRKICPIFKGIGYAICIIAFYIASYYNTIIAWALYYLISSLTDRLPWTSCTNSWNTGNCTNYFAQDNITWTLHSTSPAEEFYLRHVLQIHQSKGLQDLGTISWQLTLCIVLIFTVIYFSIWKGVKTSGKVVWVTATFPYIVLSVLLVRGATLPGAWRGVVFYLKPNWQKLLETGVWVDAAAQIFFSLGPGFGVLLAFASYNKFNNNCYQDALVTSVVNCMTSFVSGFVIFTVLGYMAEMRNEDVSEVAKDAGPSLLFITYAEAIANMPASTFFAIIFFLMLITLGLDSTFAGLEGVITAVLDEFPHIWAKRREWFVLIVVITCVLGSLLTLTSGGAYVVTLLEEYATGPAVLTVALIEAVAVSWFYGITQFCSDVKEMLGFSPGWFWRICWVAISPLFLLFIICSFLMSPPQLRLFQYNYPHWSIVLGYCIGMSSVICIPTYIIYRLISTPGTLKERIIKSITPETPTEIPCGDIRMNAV
Outline: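 Male Sprague-Dawley rat brain stem membranes in 50 mM Tris with 120 mM NaCl and 5 mM KCl, pH 7.4. […] Nonspecific binding with 10 μM fluoxetine. Filtered on GF/B filters presoaked in 0.3% PEI, scintillation counted.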

[4] = molecular target: T1, Sodium-dependent dopamine transporter (Homo sapiens, UniProt Q01959); assay: Inhibition of […] uptake at wild type human DAT expressed in African green monkey COS7 cells after 90 mins; type: cell-based
T1 sequence (Q01959 whole entry): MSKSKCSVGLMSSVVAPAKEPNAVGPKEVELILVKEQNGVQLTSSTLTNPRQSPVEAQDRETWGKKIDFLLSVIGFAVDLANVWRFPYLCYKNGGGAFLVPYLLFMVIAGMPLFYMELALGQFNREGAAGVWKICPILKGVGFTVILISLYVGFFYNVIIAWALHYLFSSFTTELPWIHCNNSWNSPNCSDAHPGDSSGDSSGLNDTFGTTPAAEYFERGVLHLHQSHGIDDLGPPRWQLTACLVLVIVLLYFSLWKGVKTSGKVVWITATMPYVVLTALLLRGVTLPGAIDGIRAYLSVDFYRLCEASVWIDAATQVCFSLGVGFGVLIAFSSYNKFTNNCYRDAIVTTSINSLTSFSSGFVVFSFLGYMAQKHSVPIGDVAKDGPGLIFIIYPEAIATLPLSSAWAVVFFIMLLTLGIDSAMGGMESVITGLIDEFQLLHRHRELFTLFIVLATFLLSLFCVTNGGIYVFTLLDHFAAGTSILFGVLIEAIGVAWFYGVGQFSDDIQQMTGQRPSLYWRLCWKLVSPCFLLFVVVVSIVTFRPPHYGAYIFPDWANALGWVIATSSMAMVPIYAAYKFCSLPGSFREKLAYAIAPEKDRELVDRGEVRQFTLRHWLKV
Outline: (§1)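 Whole COS7 cells transiently expressing human DAT WT or the Y156F mutant, washed in ice-cold uptake buffer. Incubated with [³H]WIN 35,428 and inhibitor (1 nM–1 mM, 12 concentrations) at 5 °C to equilibrium (>90 min). Triplicates. Ki from IC50 by nonlinear regression and Cheng–Prusoff. Ratio is Y156F Ki over WT Ki.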

[5] = Inhibition of […] uptake at human DAT […] mutant expressed in African green monkey COS7 cells after 90 mins; type: cell-based; outline: as §1
[6] = molecular target: T1, Sodium-dependent dopamine transporter; assay: Inhibition of [3H]DA uptake at wild type human DAT expressed in African green monkey COS7 cells after 5 mins by beta scintillation counting method; type: cell-based
Outline: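 COS7 cells transiently transfected with synthetic human DAT and assayed 2 days later. Preincubated with inhibitor (1 nM–1 mM, 12 concentrations) in HEPES uptake buffer pH 7.4 containing ascorbate and a COMT inhibitor. 6–10 nM [³H]DA added for 5 min at rt. Nonspecific uptake with 1 μM nomifensine. Cells lysed in SDS and scintillation counted. Run in triplicate. Ki from IC50 by Cheng–Prusoff.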

Homo sapiens = species on record: Homo sapiens; assay: Selectivity ratio of Ki for human DAT […] mutant expressed in African green monkey COS7 cells to Ki for wild type human DAT expressed in African green monkey COS7 cells; type: cell-based; outline: as §1
[7] = molecular target: Voltage-gated inwardly rectifying potassium channel KCNH2 (Homo sapiens, UniProt Q12809); assay: Displacement of [3H]Dofetilide from human ERG expressed in HEK cells after 180 mins by scintillation counting method; type: cell-based
Sequence of Voltage-gated inwardly rectifying potassium channel KCNH2 (Q12809 whole entry): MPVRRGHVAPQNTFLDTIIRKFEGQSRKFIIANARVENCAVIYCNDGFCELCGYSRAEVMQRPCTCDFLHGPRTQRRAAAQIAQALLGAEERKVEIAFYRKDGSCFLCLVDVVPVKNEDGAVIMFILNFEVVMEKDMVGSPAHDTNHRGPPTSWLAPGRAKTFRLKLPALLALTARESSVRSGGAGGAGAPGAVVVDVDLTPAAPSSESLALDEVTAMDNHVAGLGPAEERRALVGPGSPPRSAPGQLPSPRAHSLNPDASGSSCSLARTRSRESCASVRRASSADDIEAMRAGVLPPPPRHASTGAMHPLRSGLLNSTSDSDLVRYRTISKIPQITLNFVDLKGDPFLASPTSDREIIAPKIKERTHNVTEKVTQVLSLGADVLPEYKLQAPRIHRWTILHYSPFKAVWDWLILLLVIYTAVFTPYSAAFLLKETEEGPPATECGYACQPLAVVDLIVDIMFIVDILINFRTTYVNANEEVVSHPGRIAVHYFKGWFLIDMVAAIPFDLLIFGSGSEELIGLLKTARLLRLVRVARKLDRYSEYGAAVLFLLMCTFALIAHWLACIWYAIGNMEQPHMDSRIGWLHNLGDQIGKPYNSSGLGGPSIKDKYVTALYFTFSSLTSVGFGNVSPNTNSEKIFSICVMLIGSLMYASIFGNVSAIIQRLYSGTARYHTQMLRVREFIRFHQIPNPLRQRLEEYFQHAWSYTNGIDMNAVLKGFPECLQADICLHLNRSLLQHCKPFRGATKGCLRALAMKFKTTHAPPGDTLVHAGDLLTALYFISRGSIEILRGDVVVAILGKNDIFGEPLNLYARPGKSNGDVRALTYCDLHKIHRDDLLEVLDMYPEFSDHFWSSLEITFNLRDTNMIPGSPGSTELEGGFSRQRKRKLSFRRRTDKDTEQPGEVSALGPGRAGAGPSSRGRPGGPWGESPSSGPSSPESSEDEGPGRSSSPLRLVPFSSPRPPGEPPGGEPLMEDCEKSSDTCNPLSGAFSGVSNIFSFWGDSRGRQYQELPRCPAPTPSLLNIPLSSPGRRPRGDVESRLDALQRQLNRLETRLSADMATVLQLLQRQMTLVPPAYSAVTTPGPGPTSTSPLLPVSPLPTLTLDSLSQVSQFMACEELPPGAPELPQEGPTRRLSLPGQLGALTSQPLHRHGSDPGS

[8] = Selectivity ratio of IC50 for human ERG expressed in HEK cells to Ki for Sprague-Dawley rat brain DAT; type: cell-based
Mus musculus [9] = assay: Effect on execution of behavioral task in Swiss Webster mouse assessed as overall group response rate at 0.3 to 30 mg/kg, ip relative to control; type: organism-based; conditions: in vivo
Outline: (§2)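 Testing began after ≥85% correct responding on 4 consecutive sessions. Test drug given i.p. at 0.1–30 mg/kg, 5 or 30 min before the session, with 10 consecutive responses on either lever reinforced. ED50 taken from a linear fit. Response rate expressed as % of saline. 6 mice.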

Mus musculus [10] = assay: Effect on discriminating cocaine from saline in Swiss Webster mouse assessed as cocaine lever response at 0.3 to 30 mg/kg, ip administered 5 to 30 mins prior to training session relative to control; type: functional; outline: as §2
Liver = assay: Metabolic stability in mouse liver microsomes assessed as parent compound remaining at 10 uM after 1 hr in presence of NADPH by LC/MS/MS analysis; type: ADME, microsome
Outline: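 Mouse liver microsomes at 0.5 mg/mL with test compound at 10 μM final, in 100 mM potassium phosphate pH 7.4 with an NADPH regenerating system (1.3 mM NADPH). Reaction started by adding microsomes. Controls run without cofactor. Parent remaining measured by LC/MS/MS on a C18 column with formic acid/acetonitrile gradient. Triplicate.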

Mus musculus [11] = assay: Decrease in locomotory activity in Swiss Webster mouse at 3 to 30 mg/kg, ip after 1 hr relative to control; type: functional, organism-based
Outline: (§3)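 Male Swiss Webster mice, ambulatory activity counted in 40 cm³ clear acrylic chambers over a 1 h session with no prior habituation. Drug given i.p. at 1 mL/kg immediately before the session. 6 mice per dose, each used once. Analysed by ANOVA then Dunnett's test against vehicle.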

Mus musculus [12] = assay: Decrease in locomotory activity in Swiss Webster mouse at 56 mg/kg, ip after 1 hr relative to control; type: functional; design: scale not given: the % may be the effect or the level left; outline: as §3

Sequence of Sodium-dependent dopamine transporter (Rattus norvegicus, UniProt P23977) (P23977 whole entry): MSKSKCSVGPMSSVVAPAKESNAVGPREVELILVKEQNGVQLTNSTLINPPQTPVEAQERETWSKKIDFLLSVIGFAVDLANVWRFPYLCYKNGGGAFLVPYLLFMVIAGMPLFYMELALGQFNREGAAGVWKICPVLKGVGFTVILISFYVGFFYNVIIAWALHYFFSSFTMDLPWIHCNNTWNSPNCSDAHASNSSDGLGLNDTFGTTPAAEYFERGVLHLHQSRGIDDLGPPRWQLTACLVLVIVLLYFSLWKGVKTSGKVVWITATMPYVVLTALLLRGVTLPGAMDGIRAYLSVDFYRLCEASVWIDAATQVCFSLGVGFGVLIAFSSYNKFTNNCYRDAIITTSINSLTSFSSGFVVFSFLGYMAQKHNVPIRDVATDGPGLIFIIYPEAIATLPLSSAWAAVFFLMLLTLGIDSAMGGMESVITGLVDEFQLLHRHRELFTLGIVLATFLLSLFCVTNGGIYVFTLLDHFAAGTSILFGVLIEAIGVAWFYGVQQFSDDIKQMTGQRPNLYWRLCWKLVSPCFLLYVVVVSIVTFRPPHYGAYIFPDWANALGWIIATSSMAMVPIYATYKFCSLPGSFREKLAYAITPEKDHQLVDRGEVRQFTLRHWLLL

Compound: Fc1ccc(C(OC2CC3CCC(C2)N3CCN2CCCCC2)c2ccc(F)cc2)cc1 (stereo not drawn)
- pKi [1]: 7.88
- pKi [2]: 6.43
- pKi [3]: 5.84

Compound: CCCCN1C2CCC1CC(NC(c1ccc(F)cc1)c1ccc(F)cc1)C2 (stereo not drawn)
- pKi [4]: 7.62
- pKi [5]: 6.45
- pKi [6]: 7.21
- Ratio Ki (Homo sapiens): 15

Compound: CN1C2CCC1[C@@H](c1cc(-c3ccccc3)no1)[C@@H](OC(c1ccc(F)cc1)c1ccc(F)cc1)C2 (mixture of isomers)
- pKi [4]: 5.83
- pKi [5]: 5.46
- pKi [6]: 5.89
- pKi [1]: 7.22
- pKi [2]: 5.96
- Ratio Ki (Homo sapiens): 2.4
- pKi [3]: 5.42

Compound: Fc1ccc(C(OC2CC3CCC(C2)N3CC2CC2)c2ccc(F)cc2)cc1 (stereo not drawn)
- pIC50 [7]: 5.40
- pKi [1]: 7.61
- pKi [2]: 5.79
- Selectivity ratio [8]: 161
- pKi [3]: 5.85

Compound: Fc1ccc(C(OC2CC3CCC(C2)N3CCc2c[nH]c3ccccc23)c2ccc(F)cc2)cc1 (stereo not drawn)
- pKi [4]: 6.60
- pKi [5]: 5.77
- pKi [1]: 7.53
- pKi [2]: 5.13
- Ratio Ki (Homo sapiens): 6.7
- pKi [3]: 6.31

Compound: Cc1ccc(C2CC3CCC(C2c2cc(-c4ccc(Cl)cc4)no2)N3C)cc1 (stereo not drawn)
- pKi [4]: 7.57
- pKi [5]: 6.62
- pKi [6]: 8.01
- pKi [1]: 8.07
- pKi [2]: 6.05
- Ratio Ki (Homo sapiens): 9
- pKi [3]: 4.54

Compound: CC(C)[C@@H](N)CN1C2CCC1CC(NC(c1ccc(F)cc1)c1ccc(F)cc1)C2 (stereo partly drawn)
- pKi [1]: 7.68
- pKi [2]: 5.63
- pKi [3]: 5.27

Compound: NCCN1C2CCC1CC(OC(c1ccc(F)cc1)c1ccc(F)cc1)C2 (stereo not drawn)
- pKi [1]: 8.25
- pKi [2]: 5.85
- pKi [3]: 5.34

Compound: CCOC(=O)[C@@H]1C2CCC(C[C@@H]1OC(c1ccc(F)cc1)c1ccc(F)cc1)N2C[C@H](N)C(C)C (mixture of isomers)
- pKi [4]: 6.66
- pKi [5]: 5.81
- pKi [6]: 5.98
- pKi [1]: 7.27
- pKi [2]: 5.35
- Ratio Ki (Homo sapiens): 7.1
- pKi [3]: 5.86

Compound: CC(C)[C@@H](N)CN1C2CCC1CC(OC(c1ccc(F)cc1)c1ccc(F)cc1)C2 (stereo partly drawn)
- pKi [4]: 7.09
- pKi [5]: 6.51
- pKi [6]: 6.88
- pKi [1]: 7.88
- pKi [2]: 5.67
- Selectivity ratio [8]: 345
- Ratio Ki (Homo sapiens): 3.8
- pKi [3]: 5.41

Compound: CCOC(=O)[C@@H]1C2CCC(C[C@@H]1OC(c1ccc(F)cc1)c1ccc(F)cc1)N2CC1CC1 (mixture of isomers)
- pKi [1]: 7.92
- pKi [2]: 6.26
- pKi [3]: 5.43

Compound: Fc1ccc(C(NC2CC3CCC(C2)N3CCN2CCCCC2)c2ccc(F)cc2)cc1 (stereo not drawn)
- pKi [1]: 7.97
- pKi [2]: 6.21
- pKi [3]: 5.42

Compound: Cc1ccc(-c2cc(C3C(c4ccc(Cl)cc4)CC4CCC3N4C)on2)cc1 (stereo not drawn)
- pKi [4]: 7.46
- pKi [5]: 6.85
- pKi [6]: 7.80
- pKi [1]: 7.97
- pKi [2]: 5.93
- Ratio Ki (Homo sapiens): 4
- pKi [3]: 4.63

Compound: CN1C2CCC1[C@@H](c1cc(-c3ccccc3)no1)C(OC(c1ccc(F)cc1)c1ccc(F)cc1)C2 (single isomer, unassigned)
- pKi [4]: 7.55
- pKi [5]: 6.74
- pKi [6]: 6.67
- pKi [1]: 7.84
- pKi [2]: 6.38
- Ratio Ki (Homo sapiens): 6.5
- pKi [3]: 5.88

Compound: CN1C2CCC1[C@@H](c1cc(-c3ccc(F)cc3)no1)[C@@H](OC(c1ccc(F)cc1)c1ccc(F)cc1)C2 (mixture of isomers)
- pKi [1]: 7.16
- pKi [2]: 5.79
- pKi [3]: 5.52

Compound: CCOC(=O)[C@@H]1C2CCC(C[C@@H]1OC(c1ccc(F)cc1)c1ccc(F)cc1)N2CCc1c[nH]c2ccccc12 (mixture of isomers)
- pKi [4]: 6.83
- pKi [5]: 5.97
- pKi [6]: 6.03
- pKi [1]: 7.58
- pKi [2]: 5.84
- pKi [3]: 6.13

Compound: CN1C2CCC1[C@@H](c1cc(-c3ccc(Cl)cc3)no1)[C@@H](OC(c1ccc(F)cc1)c1ccc(F)cc1)C2 (mixture of isomers)
- pKi [1]: 7.18
- pKi [2]: 5.80
- pKi [3]: 6.12

Compound: CN(C)CCN1C2CCC1CC(NC(c1ccc(F)cc1)c1ccc(F)cc1)C2 (stereo not drawn)
- pKi [4]: 7.80
- pIC50 [7]: 5.26
- pKi [5]: 6.69
- pKi [6]: 7.40
- pKi [1]: 7.84
- pKi [2]: 5.40
- Selectivity ratio [8]: 383
- Ratio Ki (Homo sapiens): 20
- pKi [3]: 4.92

Compound: C=C[C@@H]1C2CCC(C[C@@H]1OC(c1ccc(F)cc1)c1ccc(F)cc1)N2CCN(C)C (mixture of isomers)
- pKi [1]: 7.87
- pKi [3]: 5.29

Compound: Cc1ccc(-c2cc([C@@H]3C4CCC(C[C@@H]3OC(c3ccc(F)cc3)c3ccc(F)cc3)N4C)on2)cc1 (mixture of isomers)
- pKi [1]: 7.03
- pKi [2]: 5.57
- pKi [3]: 5.36

Compound: CN(C)CCN1C2CCC1CC(OC(c1ccc(F)cc1)c1ccc(F)cc1)C2 (stereo not drawn)
- Activity (Mus musculus [9]): < 50%
- pKi [4]: 8.00
- Activity (Mus musculus [10]): 23%
- pIC50 [7]: 5.08
- Stability (Liver): 88%
- pKi [5]: 7.20
- pKi [6]: 7.33
- pKi [1]: 7.92
- pKi [2]: 6.03
- Selectivity ratio [8]: 686
- Ratio Ki (Homo sapiens): 6.3
- Activity (Mus musculus [11]): Active
- pKi [3]: 5.50
- Activity (Mus musculus [12]): 14%
